pIC50: −log10 of the molar value. Converted amounts (≈) assume the structure as drawn.
Tests used:
Hepatitis B virus [1] = experiment: Antiviral activity against HBV infected in human HepG2.2.15 cells assessed as inhibition of viral DNA level incubated for 3 days followed by medium replacement measured after 3 days by RT-PCR method; format: functional, organism-based; conditions: HepG2.2.15, 72 h
Summary of the method: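 HepG2.2.15 cells seeded at 4 × 10^4 cells/well, compound exposure 3 days, then fresh medium and a further 3-day incubation. Supernatants collected and stored at −80 °C. HBV DNA extracted from supernatant and quantified by qPCR. IC50 reported as the mean of three experiments.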

Core antigen = Core antigen (Hepatitis B virus, UniProt Q03732); experiment: Inhibition of HBV C150-Bodipy FL N-(2-aminoethyl) maleimide labeled capsid assessed as reduction in NaCl-induced capsid assembly preincubated for 15 mins followed by NaCl addition measured after 1 hr by fluorescence quenching assay
Core antigen, sequence (Q03732 whole entry): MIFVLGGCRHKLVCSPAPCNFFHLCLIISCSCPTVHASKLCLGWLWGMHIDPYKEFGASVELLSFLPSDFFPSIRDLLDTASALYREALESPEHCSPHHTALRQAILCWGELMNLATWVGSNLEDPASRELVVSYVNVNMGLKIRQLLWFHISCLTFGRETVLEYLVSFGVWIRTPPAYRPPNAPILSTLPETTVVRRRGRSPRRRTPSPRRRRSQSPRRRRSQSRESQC

[2] = Lipophilicity, log D of the compound; format: physicochemical; conditions: octanol/water
[3] = Kinetic solubility of the compound; format: physicochemical; conditions: read-out: Kinetic_solubility
[4] = Ratio of AUC (0 to 4 hrs) in Balb/c mouse liver to plasma administered orally by LC-MS/MS analysis; format: ADME; conditions: liver and plasma, po, read-out: Ratio AUC
Cytochrome P450 1A2 = target: T1, Cytochrome P450 1A2 (Homo sapiens, UniProt P05177); experiment: Inhibition of CYP1A2 in human liver microsomes using phenacetin as substrate preincubated for 10 mins followed by substrate addition measured after 10 mins in presence of NADPH by LC-MS/MS analysis; format: ADME
T1 sequence (P05177 whole entry): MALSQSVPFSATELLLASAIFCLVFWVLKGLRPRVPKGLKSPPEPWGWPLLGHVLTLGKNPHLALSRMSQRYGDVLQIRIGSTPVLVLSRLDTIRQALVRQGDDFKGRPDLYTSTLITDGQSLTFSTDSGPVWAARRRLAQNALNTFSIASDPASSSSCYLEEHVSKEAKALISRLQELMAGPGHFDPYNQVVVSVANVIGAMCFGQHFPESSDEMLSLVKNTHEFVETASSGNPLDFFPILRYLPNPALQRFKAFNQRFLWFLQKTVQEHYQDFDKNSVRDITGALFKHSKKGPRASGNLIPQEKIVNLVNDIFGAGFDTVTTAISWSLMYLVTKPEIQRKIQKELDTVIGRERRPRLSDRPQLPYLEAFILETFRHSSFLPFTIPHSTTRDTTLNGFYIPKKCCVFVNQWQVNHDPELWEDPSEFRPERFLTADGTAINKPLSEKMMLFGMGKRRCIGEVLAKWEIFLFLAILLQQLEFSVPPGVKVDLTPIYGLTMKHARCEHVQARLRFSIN

Cytochrome P450 2C9 = Cytochrome P450 2C9 (Homo sapiens, UniProt P11712); experiment: Inhibition of CYP2C9 in human liver microsomes using diclofenac as substrate preincubated for 10 mins followed by substrate addition measured after 10 mins in presence of NADPH by LC-MS/MS analysis; format: ADME
Cytochrome P450 2C9, sequence (P11712 whole entry): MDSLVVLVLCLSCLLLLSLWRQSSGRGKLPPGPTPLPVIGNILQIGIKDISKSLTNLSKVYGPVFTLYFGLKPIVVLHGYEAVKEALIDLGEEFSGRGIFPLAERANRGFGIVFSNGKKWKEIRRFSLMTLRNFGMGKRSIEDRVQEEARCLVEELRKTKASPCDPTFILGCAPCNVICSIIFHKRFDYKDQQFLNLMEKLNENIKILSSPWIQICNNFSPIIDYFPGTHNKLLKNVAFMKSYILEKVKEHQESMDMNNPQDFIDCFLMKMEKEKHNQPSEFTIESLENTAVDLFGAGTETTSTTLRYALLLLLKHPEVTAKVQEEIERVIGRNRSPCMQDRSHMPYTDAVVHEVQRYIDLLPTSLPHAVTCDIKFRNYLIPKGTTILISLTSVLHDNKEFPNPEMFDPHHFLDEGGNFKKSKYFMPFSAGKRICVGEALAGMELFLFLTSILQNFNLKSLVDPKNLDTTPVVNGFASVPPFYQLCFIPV

Cytochrome P450 2C19 = Cytochrome P450 2C19 (Homo sapiens, UniProt P33261); experiment: Inhibition of CYP2C19 in human liver microsomes using S-mephenytoin as substrate preincubated for 10 mins followed by substrate addition measured after 10 mins in presence of NADPH by LC-MS/MS analysis; format: ADME
Cytochrome P450 2C19, sequence (P33261 whole entry): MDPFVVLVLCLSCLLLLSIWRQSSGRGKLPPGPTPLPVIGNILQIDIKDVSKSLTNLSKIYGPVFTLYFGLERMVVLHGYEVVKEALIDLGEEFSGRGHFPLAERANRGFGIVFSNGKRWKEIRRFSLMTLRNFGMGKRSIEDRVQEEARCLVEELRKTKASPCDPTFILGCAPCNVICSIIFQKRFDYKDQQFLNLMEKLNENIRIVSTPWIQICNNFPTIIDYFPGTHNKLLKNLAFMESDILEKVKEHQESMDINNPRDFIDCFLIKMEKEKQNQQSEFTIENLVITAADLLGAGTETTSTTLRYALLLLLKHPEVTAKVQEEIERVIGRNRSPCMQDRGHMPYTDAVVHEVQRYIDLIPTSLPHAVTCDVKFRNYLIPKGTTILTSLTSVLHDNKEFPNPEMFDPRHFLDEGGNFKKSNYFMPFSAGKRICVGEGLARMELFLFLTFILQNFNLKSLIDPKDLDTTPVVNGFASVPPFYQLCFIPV

Cytochrome P450 2D6 = Cytochrome P450 2D6 (Homo sapiens, UniProt P10635); experiment: Inhibition of CYP2D6 in human liver microsomes using dextromethorphan as substrate preincubated for 10 mins followed by substrate addition measured after 10 mins in presence of NADPH by LC-MS/MS analysis; format: ADME; conditions: read-out: INH
Cytochrome P450 2D6, sequence (P10635 whole entry): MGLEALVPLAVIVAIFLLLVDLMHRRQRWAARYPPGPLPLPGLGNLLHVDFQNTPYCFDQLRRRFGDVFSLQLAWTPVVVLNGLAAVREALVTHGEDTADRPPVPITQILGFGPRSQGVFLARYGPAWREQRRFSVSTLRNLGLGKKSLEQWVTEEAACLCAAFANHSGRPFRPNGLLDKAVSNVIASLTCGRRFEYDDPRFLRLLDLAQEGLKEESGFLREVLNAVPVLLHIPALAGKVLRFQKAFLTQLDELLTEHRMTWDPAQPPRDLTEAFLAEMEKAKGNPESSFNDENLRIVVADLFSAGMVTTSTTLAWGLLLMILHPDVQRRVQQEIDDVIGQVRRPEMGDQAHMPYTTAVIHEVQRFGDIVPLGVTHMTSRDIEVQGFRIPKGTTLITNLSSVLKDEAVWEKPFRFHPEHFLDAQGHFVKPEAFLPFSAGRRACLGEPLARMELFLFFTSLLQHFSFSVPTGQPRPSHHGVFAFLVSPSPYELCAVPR

Cytochrome P450 3A4 = Cytochrome P450 3A4 (Homo sapiens, UniProt P08684); experiment: Inhibition of CYP3A4 in human liver microsomes using midazolam as substrate preincubated for 10 mins followed by substrate addition measured after 10 mins in presence of NADPH by LC-MS/MS analysis; format: ADME; conditions: read-out: INH
Cytochrome P450 3A4, sequence (P08684 whole entry): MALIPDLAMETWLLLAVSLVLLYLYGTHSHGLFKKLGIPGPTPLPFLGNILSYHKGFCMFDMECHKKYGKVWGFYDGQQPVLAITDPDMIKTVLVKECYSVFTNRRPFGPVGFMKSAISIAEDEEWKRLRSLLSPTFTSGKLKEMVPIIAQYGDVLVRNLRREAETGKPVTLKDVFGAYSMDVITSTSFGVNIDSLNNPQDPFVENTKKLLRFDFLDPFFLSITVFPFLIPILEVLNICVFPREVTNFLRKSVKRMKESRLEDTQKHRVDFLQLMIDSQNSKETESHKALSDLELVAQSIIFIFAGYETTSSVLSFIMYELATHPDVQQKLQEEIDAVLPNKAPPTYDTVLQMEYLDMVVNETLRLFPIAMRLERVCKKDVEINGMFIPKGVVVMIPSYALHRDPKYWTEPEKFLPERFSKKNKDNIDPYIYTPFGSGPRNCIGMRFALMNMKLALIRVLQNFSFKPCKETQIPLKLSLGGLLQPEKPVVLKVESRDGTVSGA

[5] = Half life in Balb/c mouse at 1 mg/kg, iv administered as bolus by LC-MS/MS analysis; format: ADME, organism-based; conditions: in vivo
Summary of the method: (§1)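 Single-dose PK in female Balb/c mice, n = 3 per compound; dosing vehicle 0.5% HEC, formulated at 1.00 mg/mL.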

[6] = Volume of distribution at steady state in Balb/c mouse at 1 mg/kg, iv administered as bolus by LC-MS/MS analysis; format: ADME, organism-based; conditions: in vivo, read-out: Vdss; summary of the method: as §1
[7] = Clearance in Balb/c mouse at 1 mg/kg, iv administered as bolus by LC-MS/MS analysis; format: ADME, organism-based; conditions: in vivo; summary of the method: as §1
[8] = AUC (0 to last) in Balb/c mouse at 1 mg/kg, iv administered as bolus by LC-MS/MS analysis; format: ADME, organism-based; design: dose 1 mg/kg, time 0 - last, route intravenous; conditions: in vivo; summary of the method: as §1
[9] = Cmax in Balb/c mouse at 10 mg/kg, po administered via gavage by LC-MS/MS analysis; format: ADME, organism-based; design: dose 10 mg/kg, route oral; conditions: in vivo; summary of the method: as §1
[10] = AUC (0 to last) in Balb/c mouse at 10 mg/kg, po administered via gavage by LC-MS/MS analysis; format: ADME, organism-based; design: dose 10 mg/kg, time 0 - last, route oral; conditions: in vivo; summary of the method: as §1
[11] = Oral bioavailability in Balb/c mouse at 10 mg/kg administered via gavage by LC-MS/MS analysis; format: ADME, organism-based; conditions: in vivo; summary of the method: as §1
Hepatitis B virus [12] = experiment: Antiviral activity against HBV1.3 mer infected in hydrodynamic injection BALB/c mouse model assessed as log reduction in viral DNA in plasma at 50 mg/kg, po bid measured on day 3 by real-time PCR method relative to control; format: functional
Summary of the method: (§2)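 HBV DNA mouse model established by hydrodynamic injection. Mice, n = 6 per group, dosed orally twice daily with compound or vehicle (0.5% HEC). HBV DNA in plasma and liver measured by qPCR; log reduction taken versus the vehicle group. Error shown as standard error; significance by Student's t test.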

Hepatitis B virus [13] = experiment: Antiviral activity against HBV1.3 mer infected in hydrodynamic injection BALB/c mouse model assessed as log reduction in viral DNA in liver at 50 mg/kg, po bid measured on day 7 by real-time PCR method relative to control; format: functional; summary of the method: as §2
Hepatitis B virus [14] = experiment: Antiviral activity against HBV1.3 mer infected in hydrodynamic injection BALB/c mouse model assessed as log reduction in viral DNA in plasma at 50 mg/kg, po bid measured on day 5 by real-time PCR method relative to control

Structure (SMILES) | pIC50 (Hepatitis B virus [1]) | also measured
CCOC(=O)C1=C2CCCN2C(c2cnn(C)c2)=NC1c1ccc(F)cc1Cl (configuration not stated) | < 5.00 | –
CCOC(=O)C1=C2CCCN2C(c2nccs2)=NC1c1ccc(F)cc1Br (configuration not stated) | 6.68 | –
COC(=O)C1=C2C[C@H](NS(C)(=O)=O)CN2C(c2nccs2)=N[C@H]1c1ccc(F)cc1Cl | 8.00 | pIC50 (Core antigen): 6.10; logD [2]: 2.8; solubility kinetic [3]: 22 µM (≈ 10.7 µg/mL); Kp [4]: 10; INH (Cytochrome P450 1A2): > 50 µM; INH (Cytochrome P450 2C9): 28 µM; INH (Cytochrome P450 2C19): 39 µM; pIC50 (Cytochrome P450 2D6): < 4.30; pIC50 (Cytochrome P450 3A4): 4.96; half-life [5]: 1.1 h; Vd [6]: 2 L/kg; clearance [7]: 21 mL/min/kg; AUC(0-t) [8]: 1.7 µM·h; Cmax [9]: 4.7 µM; AUC(0-t) [10]: 9.1 µM·h; bioavailability [11]: 54%; FC (Hepatitis B virus [12]): 2.05; FC (Hepatitis B virus [13]): 0.68; FC (Hepatitis B virus [14]): 2.57
CCOC(=O)C1=C2CNCCN2C(c2nccs2)=NC1c1ccc(F)cc1Br (configuration not stated) | 5.03 | –
COC(=O)C1=C2C[C@@H](NS(C)(=O)=O)CN2C(c2nccs2)=N[C@H]1c1ccc(F)cc1Cl | 7.22 | –
COC(=O)C1=C2C[C@@H](NC(=O)OC(C)(C)C)CN2C(c2nccs2)=N[C@H]1c1ccc(F)cc1Cl | 4.30 | –
CCOC(=O)C1=C2CCCN2C(c2nccs2)=NC1c1ccc(F)c(F)c1 (configuration not stated) | 6.37 | –
CCOC(=O)C1=C2C[C@@H](NS(C)(=O)=O)CN2C(c2nccs2)=N[C@H]1c1ccc(F)cc1Cl | 4.15 | –
CCOC(=O)C1=C2CN(S(C)(=O)=O)CCN2C(c2nccs2)=NC1c1ccc(F)cc1Br (configuration not stated) | 6.09 | –
CCOC(=O)C1=C2C[C@H](O)CN2C(c2nccs2)=NC1c1ccc(F)cc1Cl (some centres not stated) | 3.49 | –
CCOC(=O)C1=C2CCCN2C(c2ccsn2)=NC1c1ccc(F)cc1Cl (configuration not stated) | 5.55 | –
CCOC(=O)C1=C2CN(C(C)=O)CCN2C(c2nccs2)=NC1c1ccc(F)cc1Br (configuration not stated) | 6.11 | –
CN(C)CCOC(=O)C1=C2CCCN2C(c2nccs2)=NC1c1ccc(F)cc1Cl (configuration not stated) | < 5.00 | –
CCOC(=O)C1=C2CCCN2C(c2ncc(F)cc2F)=NC1c1ccc(F)cc1Cl (configuration not stated) | 5.80 | –
COC(=O)C1=C2C[C@H](NS(C)(=O)=O)CN2C(c2nccs2)=N[C@H]1c1ccc(F)c(F)c1F | 5.00 | –
CCOC(=O)C1=C2CCN2C(c2nccs2)=NC1c1ccc(F)cc1Cl (configuration not stated) | 5.39 | –
CCOC(=O)C1=C2CCCN2C(N2CCOCC2)=NC1c1ccc(F)cc1Cl (configuration not stated) | < 5.00 | –
CCOC(=O)C1=C2COCCN2C(c2nccs2)=NC1c1ccc(F)cc1Br (configuration not stated) | 5.60 | –
CCOC(=O)C1=C2CCCN2C(c2ccc(F)cn2)=NC1c1ccc(F)cc1Cl (configuration not stated) | 5.08 | –
CCOC(=O)C1=C2CCCN2C(c2nccs2)=NC1c1cc(Cl)sc1Cl (configuration not stated) | 5.77 | –
CCOC(=O)C1=C2CCCN2C(c2nccn2C)=NC1c1ccc(F)cc1Cl (configuration not stated) | 5.70 | –
COCCOC(=O)C1=C2CCCN2C(c2nccs2)=NC1c1ccc(F)cc1Cl (configuration not stated) | < 5.00 | –
CCOC(=O)C1=C2CCCN2C(c2nccs2)=NC1c1ccc(F)cc1 (configuration not stated) | 5.92 | –
CCOC(=O)C1=C2CCCN2C(c2nccs2)=NC1c1ccc(F)cc1Cl (configuration not stated) | 6.52 | –

Structure (SMILES) | pIC50 (Hepatitis B virus [1]) | also measured
CCOC(=O)C1=C2CNC(=O)CN2C(c2nccs2)=NC1c1ccc(F)cc1Br (configuration not stated) | 5.46 | –
CCOC(=O)C1=C2CCCN2C(c2nccs2)=NC1c1ccc(F)cc1C (configuration not stated) | 6.35 | –
O=C(OCC(F)F)C1=C2CCCN2C(c2nccs2)=NC1c1ccc(F)cc1Cl (configuration not stated) | 5.70 | –
COCOC(=O)C1=C2CCCN2C(c2nccs2)=NC1c1ccc(F)cc1Cl (configuration not stated) | 5.68 | –
COC(=O)C1=C(C)NC(c2ncc(F)cc2F)=N[C@H]1c1ccc(F)cc1Cl | 7.12 | –
CCOC(=O)C1=C2CCCN2C(c2nccs2)=NC1c1nccs1 (configuration not stated) | < 5.00 | –
CCOC(=O)C1=C2CCCCN2C(c2nccs2)=NC1c1ccc(F)cc1Cl (configuration not stated) | 5.85 | –
CCOC(=O)C1=C2C[C@H](NS(C)(=O)=O)CN2C(c2nccs2)=N[C@H]1c1ccc(F)cc1Cl | 5.00 | –
COC(=O)C1=C2C[C@H](NC(=O)OC(C)(C)C)CN2C(c2nccs2)=N[C@H]1c1ccc(F)cc1Cl | 4.52 | –
CCOC(=O)C1=C2CCCN2C(c2nccs2)=NC1c1cnn(C)c1 (configuration not stated) | < 5.00 | –
CCOC(=O)C1=C2CCCN2C(c2ccccn2)=NC1c1ccc(F)cc1Cl (configuration not stated) | < 5.00 | –
CCOC(=O)C1=C2C[C@H](N(C)C)CN2C(c2nccs2)=N[C@H]1c1ccc(F)cc1Br | 3.30 | –
CCOC(=O)C1=C2CCCN2C(c2nccs2)=NC1c1cc(F)ccc1Cl (configuration not stated) | < 5.00 | –
COC(=O)C1=C2CCCN2C(c2nccs2)=NC1c1ccc(F)cc1Cl (configuration not stated) | 6.49 | –
CCOC(=O)C1=C2CCCN2C(c2nccs2)=NC1c1cccc(F)c1Cl (configuration not stated) | 6.51 | –
CCOC(=O)C1=C2CCCN2C(c2ncc(F)cn2)=NC1c1ccc(F)cc1Cl (configuration not stated) | < 5.00 | –
CCOC(=O)C1=C2CCCN2C(c2nccs2)=NC1c1ccc(F)cc1F (configuration not stated) | 6.29 | –
CCOC(=O)C1=C2CCCN2C(c2ncco2)=NC1c1ccc(F)cc1Cl (configuration not stated) | 5.20 | –
CONC(=O)C1=C2CCCN2C(c2nccs2)=NC1c1ccc(F)cc1Cl (configuration not stated) | 5.30 | –
CCOC(=O)C1=C2CCCN2C(c2nccs2)=NC1c1ncc(F)cc1F (configuration not stated) | < 5.00 | –
CCOC(=O)C1=C2CCCN2C(c2nccs2)=NC1c1c(F)cccc1Cl (configuration not stated) | < 5.00 | –
CCOC(=O)C1=C2CCC(C)N2C(c2nccs2)=NC1c1ccc(F)cc1Cl (configuration not stated) | 2.10 | –
CCOC(=O)C1=C2CCCN2C(c2nccs2)=NC1c1ccncc1Cl (configuration not stated) | < 5.00 | –
CCOC(=O)C1=C2CCCN2C(C2CC2)=NC1c1ccc(F)cc1Cl (configuration not stated) | < 5.00 | –

Source: ChEMBL document CHEMBL4130455, “Design, Synthesis, and Evaluation of Tetrahydropyrrolo[1,2-c]pyrimidines as Capsid Assembly Inhibitors for HBV Treatment” (ACS Med Chem Lett, 2017)
